According to ChEMBL document CHEMBL2034979, “Design, synthesis and antiviral activity of novel quinazolinones” (Eur J Med Chem, 2012):

Columns and labels:
Tobacco mosaic virus [1] = assay: In vitro antiviral activity against TMV assessed as inhibition rate at 500 ug/mL; format: functional
Tobacco mosaic virus [2] = assay: In vivo antiviral activity against TMV assessed as viral inactivation effect at 500 ug/mL; format: functional
Tobacco mosaic virus [3] = assay: In vivo antiviral activity against TMV assessed as curative effect at 500 ug/mL; format: functional
Tobacco mosaic virus [4] = assay: In vivo antiviral activity against TMV assessed as protection effect at 500 ug/mL; format: functional
[5] = Cytotoxicity against human TZM-bl cells at 10 uM after 48 hrs by MTT assay; format: cell-based
Outline: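 TZM-bl cells plated and held 18 h at 37 °C, then exposed to compounds for 48 h. MTT (5 mg/mL stock, 20 µL per well) added and incubated 3 h at 37 °C. Plates shaken 10 min at room temperature. OD550 read against a 690 nm reference. Single test concentration of 10 µM.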

[6] = test system: Human immunodeficiency virus; assay: Antiviral activity against HIV infected in human TZM-bl cells at 10 uM after 48 hrs by luciferase-based reporter gene assay; format: functional; details: Human immunodeficiency virus 1, TZM-bl
Outline: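 TZM-bl cells seeded at 10^4 cells/well. Next day, compounds were added at 10 µM with AZT and MK-0518 reference controls, then pseudotyped HIV-1 was added (final DMSO 2%). Plates were incubated 48 h at 37 °C in humidified CO2. Steady-Glo substrate was added, cells lysed 20 min in the dark, and luciferase luminescence was read.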

Compound `NC(=O)c1ncn([C@@H]2O[C@H](CO)[C@@H](O)[C@H]2O)n1` [RIBAVIRIN] has an inhibition at 500 µg/mL (Tobacco mosaic virus [1]) of 38.5%, an Activity (Tobacco mosaic virus [2]) of 34.2% and an Activity (Tobacco mosaic virus [3]) of 32.7%. For the same compound, the Activity (Tobacco mosaic virus [4]) was 39.6%.
With `Cn1c(-c2ccc([N+](=O)[O-])cc2)nc2ccc(C(=O)NCc3ccc(F)cc3)c(O)c2c1=O` the Activity [5] was “Non-toxic” and the inhibition at 10 µM [6] was 77.5%.
`Cc1nnc(C(=O)NC(C)(C)c2nc(C(=O)NCc3ccc(F)cc3)c(O)c(=O)n2C)o1` [RALTEGRAVIR] showed an inhibition at 10 µM [6] of 95.2%.
With `Cn1c(-c2ccc(F)cc2)nc2ccc(C(=O)NCc3ccc(F)cc3)c(O)c2c1=O` the Activity [5] was “Non-toxic” and the inhibition at 10 µM [6] was 68.4%.
For `COc1c(C(=O)NCc2ccc(F)cc2)ccc2nc(Cc3ccc([N+](=O)[O-])cc3)n(C)c(=O)c12`, the Activity [5] was “Non-toxic”, the inhibition at 10 µM [6] was -33.8% and the Activity (Tobacco mosaic virus [2]) was 0%. The Activity (Tobacco mosaic virus [3]) was 0% and the Activity (Tobacco mosaic virus [4]) was 12.4%.
With `COc1c(C(=O)NCc2ccc(F)cc2)ccc2c1C(=O)N(C)C(c1cccs1)N2` (centres undefined) the Activity [5] was “Non-toxic”, the inhibition at 10 µM [6] was 17.5% and the inhibition at 500 µg/mL (Tobacco mosaic virus [1]) was 16.3%. The Activity (Tobacco mosaic virus [2]) was 13.7%, the Activity (Tobacco mosaic virus [3]) was 0% and the Activity (Tobacco mosaic virus [4]) was 5.4%.
In the case of `CCCCC1Nc2ccc(C(=O)NCc3ccc(F)cc3)c(OC)c2C(=O)N1C` (centres undefined), the Activity [5] is reported as “Non-toxic” and the inhibition at 10 µM [6] is reported as 3.2%.
With `COc1c(C(=O)NCc2ccc(F)cc2)ccc2nc(Cc3ccc(F)cc3)n(C)c(=O)c12` the Activity [5] was “Non-toxic”, the inhibition at 10 µM [6] was -27.4% and the inhibition at 500 µg/mL (Tobacco mosaic virus [1]) was 21.2%. For the same compound, the Activity (Tobacco mosaic virus [2]) was 10.6%, the Activity (Tobacco mosaic virus [3]) was 15.2% and the Activity (Tobacco mosaic virus [4]) was 17.7%.
With `Cn1c(-c2ccccn2)nc2ccc(C(=O)NCc3ccc(F)cc3)c(O)c2c1=O` the Activity [5] was “Non-toxic” and the inhibition at 10 µM [6] was -11%.
With `Cn1c(Cc2ccc([N+](=O)[O-])cc2)nc2ccc(C(=O)NCc3ccc(F)cc3)c(O)c2c1=O` the Activity [5] was “Non-toxic”, the inhibition at 10 µM [6] was 29% and the inhibition at 500 µg/mL (Tobacco mosaic virus [1]) was 18.4%. For the same compound, the Activity (Tobacco mosaic virus [2]) was 12.7%, the Activity (Tobacco mosaic virus [3]) was 13.3% and the Activity (Tobacco mosaic virus [4]) was 16.8%.
With `COc1c(C(=O)NCc2ccc(F)cc2)ccc2c1C(=O)N(C)C(Cc1ccc([N+](=O)[O-])cc1)N2` (centres undefined) the Activity [5] was “Non-toxic” and the inhibition at 10 µM [6] was -17.7%.
With `COc1c(C(=O)NCc2ccc(F)cc2)ccc2c1C(=O)N(C)C(c1ccco1)N2` (centres undefined) the Activity [5] was “Non-toxic”, the inhibition at 10 µM [6] was 8.1% and the inhibition at 500 µg/mL (Tobacco mosaic virus [1]) was 7.5%. It also gave an Activity (Tobacco mosaic virus [2]) of 8.2%, an Activity (Tobacco mosaic virus [3]) of 0% and an Activity (Tobacco mosaic virus [4]) of 0%.
For `CCCCc1nc2ccc(C(=O)NCc3ccc(F)cc3)c(O)c2c(=O)n1C`, the Activity [5] was “Non-toxic” and the inhibition at 10 µM [6] was 2.4%.
For `Cn1c(-c2ccco2)nc2ccc(C(=O)NCc3ccc(F)cc3)c(O)c2c1=O`, the Activity [5] was “Non-toxic” and the inhibition at 10 µM [6] was -9.2%.
For `Cn1c(-c2cccs2)nc2ccc(C(=O)NCc3ccc(F)cc3)c(O)c2c1=O`, the Activity [5] was “Non-toxic”, the inhibition at 10 µM [6] was 33.2% and the inhibition at 500 µg/mL (Tobacco mosaic virus [1]) was 14.5%. It also gave an Activity (Tobacco mosaic virus [2]) of 8.2%, an Activity (Tobacco mosaic virus [3]) of 10.9% and an Activity (Tobacco mosaic virus [4]) of 9.8%.
With `COc1c(C(=O)NCc2ccc(F)cc2)ccc2c1C(=O)N(C)C(c1ccc([N+](=O)[O-])cc1)N2` (centres undefined) the Activity [5] was “Non-toxic”, the inhibition at 10 µM [6] was 64.9% and the inhibition at 500 µg/mL (Tobacco mosaic virus [1]) was 19.5%. The Activity (Tobacco mosaic virus [2]) was 18.9%, the Activity (Tobacco mosaic virus [3]) was 15% and the Activity (Tobacco mosaic virus [4]) was 20.3%.
For `COc1c(C(=O)NCc2ccc(F)cc2)ccc2c1C(=O)N(C)C(c1ccccn1)N2` (centres undefined), the Activity [5] was “Non-toxic”, the inhibition at 10 µM [6] was 9.9% and the inhibition at 500 µg/mL (Tobacco mosaic virus [1]) was 0%. For the same compound, the Activity (Tobacco mosaic virus [2]) was 15.2%, the Activity (Tobacco mosaic virus [3]) was 0% and the Activity (Tobacco mosaic virus [4]) was 8.7%.
For `COc1c(C(=O)NCc2ccc(F)cc2)ccc2nc(-c3ccc([N+](=O)[O-])cc3)n(C)c(=O)c12`, the Activity [5] was “Non-toxic” and the inhibition at 10 µM [6] was -3.8%.
For `Cn1c(Cc2ccc(F)cc2)nc2ccc(C(=O)NCc3ccc(F)cc3)c(O)c2c1=O`, the Activity [5] was “Non-toxic” and the inhibition at 10 µM [6] was 49.5%.
In the case of `COc1c(C(=O)NCc2ccc(F)cc2)ccc2nc(-c3ccccn3)n(C)c(=O)c12`, the Activity [5] is reported as “Non-toxic”, the inhibition at 10 µM [6] is reported as 44.6% and the inhibition at 500 µg/mL (Tobacco mosaic virus [1]) is reported as 21.3%. For the same compound, the Activity (Tobacco mosaic virus [2]) was 29.4%, the Activity (Tobacco mosaic virus [3]) was 17.6% and the Activity (Tobacco mosaic virus [4]) was 19.5%.
For `Cc1cn([C@H]2C[C@H](N=[N+]=[N-])[C@@H](CO)O2)c(=O)[nH]c1=O` [ZIDOVUDINE], the inhibition at 10 µM [6] was 98.1%.
In the case of `COc1c(C(=O)NCc2ccc(F)cc2)ccc2c1C(=O)N(C)C(c1ccc(F)cc1)N2` (centres undefined), the Activity [5] is reported as “Non-toxic”, the inhibition at 10 µM [6] is reported as 31% and the inhibition at 500 µg/mL (Tobacco mosaic virus [1]) is reported as 24.2%. It also gave an Activity (Tobacco mosaic virus [2]) of 30.4%, an Activity (Tobacco mosaic virus [3]) of 26.3% and an Activity (Tobacco mosaic virus [4]) of 28.9%.
For `COc1c(C(=O)NCc2ccc(F)cc2)ccc2c1C(=O)N(C)C(Cc1ccc(F)cc1)N2` (centres undefined), the Activity [5] was “Non-toxic” and the inhibition at 10 µM [6] was 15.6%.
For `COc1c(C(=O)NCc2ccc(F)cc2)ccc2nc(-c3ccc(F)cc3)n(C)c(=O)c12`, the Activity [5] was “Non-toxic”, the inhibition at 10 µM [6] was 27.6% and the Activity (Tobacco mosaic virus [2]) was 13.3%. The Activity (Tobacco mosaic virus [3]) was 8.2% and the Activity (Tobacco mosaic virus [4]) was 7.4%.
In the case of `COc1c(C(=O)NCc2ccc(F)cc2)ccc2nc(-c3cccs3)n(C)c(=O)c12`, the Activity [5] is reported as “Non-toxic”, the inhibition at 10 µM [6] is reported as 25.1% and the inhibition at 500 µg/mL (Tobacco mosaic virus [1]) is reported as 0%. For the same compound, the Activity (Tobacco mosaic virus [2]) was 20.4%, the Activity (Tobacco mosaic virus [3]) was 9.4% and the Activity (Tobacco mosaic virus [4]) was 12.7%.
For `COc1c(C(=O)NCc2ccc(F)cc2)ccc2nc(-c3ccco3)n(C)c(=O)c12`, the Activity [5] was “Non-toxic”, the inhibition at 10 µM [6] was 1.6% and the inhibition at 500 µg/mL (Tobacco mosaic virus [1]) was 10%. For the same compound, the Activity (Tobacco mosaic virus [2]) was 0%, the Activity (Tobacco mosaic virus [3]) was 8.9% and the Activity (Tobacco mosaic virus [4]) was 11.7%.
For `CCCCc1nc2ccc(C(=O)NCc3ccc(F)cc3)c(OC)c2c(=O)n1C`, the Activity [5] was “Non-toxic” and the inhibition at 10 µM [6] was 19.1%.
